CaV13 FRET inh = Disruptors of the CACNA1D IQ motif to Ca2+-dependent inactivation inhibitor domain association, primary screening, Förster resonance energy transfer in intact living … | HEK cells, CFP/YFP FRET ICDI-IQ, plate reader, 10 min; percent FRET-ratio fall versus neutral wells | inhibition, % at 12.3 µM | 0.098% of 340,000 active;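 active means mean replicate inhibition of at least 30% and at least 1% of replicates passing that level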
Casp6 inh = blocks human caspase-6 cleavage activity; P55212; purified caspase-6, Z-VEID-R110 cleavage fluorescence; inhibition, % at 12.5 µM; 0.53% of 350,000 active; AID 686996;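 active means mean inhibition across replicates at least about 35%, with every replicate also reaching that limit, limit read from the data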
NPR1 activator = GC-A (human) enzyme activation; AID 1671463; P16066; 0.14% of 370,000 active; activation, % at 10 µM; HEK293 GC-A cells, cGMP TR-FRET, EC30 ANP; 0% at EC30 ANP, 100% saturating ANP; in the data active means activation above about 40%
NSD2 inh = NSD2 (human) methyltransferase inhibition. 0.54% of 310,000 active. O96028. NSD2 peptide methylation, AlphaScreen, 120 min. inhibition, % at 12.5 µM. AID 743445; in the data active means inhibition above about 50%
GC-B act = GC-B (human) receptor activation; P20594; HEK293-GC-B cells, CNP EC30, cGMP TR-FRET; 0% at EC30 CNP, 100% saturating CNP; activation, % at 10 µM; 0.11% of 370,000 active; AID 1920062;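 active means activation at 10 µM reaching about 35% in either raw or pattern-adjusted values, limit read from the data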
Target sequence (P20594 whole entry, looked up): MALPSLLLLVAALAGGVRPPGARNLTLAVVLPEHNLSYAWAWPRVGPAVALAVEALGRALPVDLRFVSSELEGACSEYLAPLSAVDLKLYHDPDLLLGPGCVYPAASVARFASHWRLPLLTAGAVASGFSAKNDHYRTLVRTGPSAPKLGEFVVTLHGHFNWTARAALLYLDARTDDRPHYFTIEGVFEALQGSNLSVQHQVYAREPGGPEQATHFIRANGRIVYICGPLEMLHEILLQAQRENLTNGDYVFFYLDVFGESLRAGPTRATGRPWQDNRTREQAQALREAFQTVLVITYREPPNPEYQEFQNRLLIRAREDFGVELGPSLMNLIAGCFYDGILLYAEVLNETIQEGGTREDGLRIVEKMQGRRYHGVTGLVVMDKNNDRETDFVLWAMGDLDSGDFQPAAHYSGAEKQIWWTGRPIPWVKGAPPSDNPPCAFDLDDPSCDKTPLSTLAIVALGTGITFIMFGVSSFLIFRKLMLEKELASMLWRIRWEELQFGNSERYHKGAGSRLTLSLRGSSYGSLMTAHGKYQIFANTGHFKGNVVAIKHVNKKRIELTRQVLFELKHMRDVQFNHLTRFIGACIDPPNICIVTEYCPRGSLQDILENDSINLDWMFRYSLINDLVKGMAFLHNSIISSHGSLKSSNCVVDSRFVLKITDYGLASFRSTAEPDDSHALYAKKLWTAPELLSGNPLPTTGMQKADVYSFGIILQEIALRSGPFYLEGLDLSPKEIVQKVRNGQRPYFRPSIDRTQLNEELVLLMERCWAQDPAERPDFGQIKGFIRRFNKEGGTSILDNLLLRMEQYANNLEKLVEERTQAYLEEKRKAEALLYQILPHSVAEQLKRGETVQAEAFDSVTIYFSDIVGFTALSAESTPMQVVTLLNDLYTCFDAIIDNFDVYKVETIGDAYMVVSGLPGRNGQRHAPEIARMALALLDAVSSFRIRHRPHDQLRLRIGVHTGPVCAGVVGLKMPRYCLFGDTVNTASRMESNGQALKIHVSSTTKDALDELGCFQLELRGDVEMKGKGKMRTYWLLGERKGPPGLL
FN deposition inh = fibronectin deposition inhibition. inhibition, % at 12.6 µM. AH1F fibroblasts, Alexa488-fibronectin deposition fluorescence, overnight. AID 743247. 0.086% of 350,000 active;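 active means mean inhibition across replicates of 30% or more, regardless of how many single replicates reach that level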
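Assay system: AH1F fibroblasts assembling fluorescent fibronectin matrix; Amount: 10000 AH1F cells per well; Buffer or medium: DMEM, 2% serum; Probe or stimulus: Alexa488-fibronectin, 24 nM final in well; Doses: single compound dose, delivered by pin transfer; Incubation: 1 h adhesion, overnight exposure; Measured by: fluorescence 485/525 nm; Read-out: fibronectin deposition inhibition.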
Alpha artifact = AlphaScreen assay artifact in NSD2 counter-screen; shares compounds with NSD2 inh; AlphaScreen artifact counterscreen, preloaded methylated H4 peptide; AC35, µM (titrated, usually from 10 µM); 9.4% of 1,500 active; call rule not given here
A number is an active result; - = inactive; . = not tested or not shown. This is a sample that favours compounds with a hit; in the whole collection about 0.99% have one here.

SMILES	CaV13 FRET inh	Casp6 inh	NPR1 activator	NSD2 inh	GC-B act	FN deposition inh	Alpha artifact
COc1ccc2c3c(n(C)c2c1)[C@@H](CO)N(C(=O)C1CCC1)CC31CCN(C(=O)Nc2cccc(F)c2)CC1	.	-	.	.	.	.	.
C[C@@H]1CN([C@H](C)CO)C(=O)c2cccc(NS(C)(=O)=O)c2O[C@H]1CN(C)C(=O)Nc1cccc2ccccc12	.	-	.	.	.	.	.
O=C1NC(NS(=O)(=O)c2ccccc2)(C(F)(F)F)C(=O)N1c1cccc(Cl)c1 (stereo unspecified)	-	-	-	96	-	-	-
O=c1[nH]n2c(=O)c3c([nH]c2c1N=Nc1cccc(C(F)(F)F)c1)CCCC3	-	.	-	125	-	-	-
Cc1cccc(-c2ccc([C@H]3[C@@H](CO)N4C(=O)CN(C(=O)NC5CCCCC5)C[C@@H]34)cc2)c1	.	-	.	.	.	.	.
O=C(O)c1cc(-c2ccco2)nn1-c1ccc(Cl)cc1	-	50	-	60	-	-	-
CCCCn1c(Cn2nc(C(=O)O)c3ccccc3c2=O)nc2cc(S(N)(=O)=O)ccc21	-	-	-	102	-	-	-
O=C(NC1CCCC1)c1cc(-c2ccc(Cl)cc2Cl)on1	-	.	-	89	-	-	-
O=C(OCCc1ccccc1)c1cc(O)c(O)c(O)c1	-	-	-	.	-	-	.
O=C(CCl)N1N=C(c2cccs2)CC1c1ccco1 (stereo unspecified)	-	-	-	-	-	-	.
OCCNC(=S)Nc1ccc2nsnc2c1	-	-	-	96	-	-	-
NC1=C(Br)C(=O)c2ccccc2C1=O	-	75	-	57	-	-	-
S=C(Nc1ccc2nsnc2c1)N1CCCCC1	-	47	-	61	-	-	-
O=C(CC(=O)NCCc1ccccc1)NCCc1ccccc1	-	-	-	124	-	-	-
O=C(NCC1CCCCC1)[C@@H]1[C@@H](CO)[C@@H]2Cn3c(cccc3=O)[C@@H]2N1Cc1ccccn1	.	-	.	.	.	.	.
CC(C)(C)C(=O)Nc1ccc(C(=O)Nc2cccc(Oc3ccc(C(=O)O)c(C(=O)O)c3)c2)cc1	-	-	-	-	-	-	.
CCc1nc(SCC(=O)Nc2nnc(CC(C)C)s2)n[nH]1	-	-	-	-	-	-	.
CC(C)c1cn(CC[C@@H]2CC[C@@H](NC(=O)c3cccc(F)c3)[C@H](CO)O2)nn1	.	-	.	.	.	-	.
Oc1ccc(-c2cn3c(n2)SCC3)cc1O	-	.	-	105	-	-	8.1µM
CCOC(=O)/C(C#N)=C/Nc1ccccc1NS(=O)(=O)c1ccc(C)c(C)c1	-	-	-	-	-	-	.
C=CCC1CCCCC1=C(C#N)c1ccccc1 (stereo unspecified)	-	-	-	53	-	-	-
COc1ccc(C(=O)Oc2ccc(/C=N/Nc3ccc(Cl)c(C(=O)O)c3)cc2OC)cc1	-	-	-	85	-	-	-
COc1ccc(CCC(=O)Nc2ccc(S(=O)(=O)Nc3nccc(C)n3)cc2)cc1	-	58	-	76	-	-	-
c1ccc(Cn2c(-c3cncs3)nc3ccccc32)cc1	-	.	-	-	-	.	.
CCNCCC(=O)N1c2ccccc2Sc2ccc(C(F)(F)F)cc21	-	-	-	78.4	-	-	-
SMILES	CaV13 FRET inh	Casp6 inh	NPR1 activator	NSD2 inh	GC-B act	FN deposition inh	Alpha artifact
CCCCCNc1nc(NCCCO)c(C#N)c2c1CN(C)CC2	.	.	-	51.3	-	.	-
C[C@H](CO)N1C[C@H](C)[C@H](CN(C)Cc2ccc3c(c2)OCO3)OCCCC[C@H](C)Oc2ccc(NC(=O)C3CCCCC3)cc2C1=O	.	-	.	.	.	.	.
O=c1cc(C=NNc2ccccc2)[nH]c(=O)[nH]1	-	-	-	52	-	-	-
Cc1ccc(S(=O)(=O)N(C)C[C@@H]2Oc3ccc(NC(=O)Nc4ccc5c(c4)OCO5)cc3CC(=O)N([C@H](C)CO)C[C@@H]2C)cc1	.	-	.	.	.	.	.
Cc1cc(S(=O)(=O)NCc2cccnc2)ccc1F	-	-	-	58.6	-	-	-
Cc1ccc(Nc2nnc(SCC(=O)Nc3ccc(S(=O)(=O)N4CCOCC4)cc3)s2)cc1	-	.	-	62	-	-	-
COc1ccc(C(c2c(C)[nH]n(-c3ccccc3)c2=O)c2c(C)[nH]n(-c3ccccc3)c2=O)cc1OC	-	.	-	97.5	-	.	-
O=C1CCCn2cc(nn2)COC[C@@H](Cc2ccccc2)N1	.	-	.	.	.	-	.
Nc1ccc(Br)c2c1C(=O)c1ccccc1C2=O	.	.	.	-	.	.	.
O=C(Nc1ccccc1)Nc1ccc2c(c1)[C@@H]1C[C@@H](CC(=O)N3CCOCC3)O[C@H](CO)[C@@H]1O2	.	.	.	.	.	-	.
N=c1c(C(=O)NCc2ccco2)cc2c(=O)n3ccccc3nc2n1CCc1ccccc1	-	.	-	-	-	.	.
Cc1[nH]n(-c2ccccc2)c(=O)c1Sc1ccc(Cl)cc1	-	.	-	-	-	.	.
O=C(C[C@H]1CC[C@H](NC(=O)Nc2ccc3c(c2)OCO3)[C@@H](CO)O1)NCc1ccccc1	.	-	.	.	.	.	.
COc1ccc(C=C(C#N)C(=O)c2ccccc2)cc1	-	-	-	-	-	-	.
COc1ccc(OC(=O)N(C)C[C@H]2OCc3ccccc3-c3ccccc3C(=O)N([C@@H](C)CO)C[C@H]2C)cc1	.	-	.	.	.	-	.
Cc1c(NC(=O)CN2C(=O)C(=O)c3ccccc32)c(=O)n(-c2ccccc2)n1C	.	-	-	56.0	-	-	-
Nc1nc(O)c(Sc2ccccc2[N+](=O)[O-])c(=O)[nH]1	-	-	-	54	-	-	-
COc1cccc(-n2c(SCC(N)=O)nc3c([nH]c4ccccc43)c2=O)c1	.	.	-	-	-	-	.
Cc1[nH]n(-c2ccccc2)c(=O)c1C(C[N+](=O)[O-])c1ccc(Cl)cc1 (stereo unspecified)	-	.	-	100.1	-	-	-
Cc1[nH]n(-c2ccccc2)c(=O)c1C(C[N+](=O)[O-])c1ccc(F)cc1 (stereo unspecified)	-	.	-	64.8	-	-	-
CO[C@H]1CN(C)C(=O)c2ccc(NS(C)(=O)=O)cc2OC[C@@H](C)N(Cc2nccs2)C[C@@H]1C	.	-	.	.	.	-	.
O=C(CN(C(=O)c1csnn1)c1ccc(F)c(Cl)c1)NC1CCCCC1	-	-	-	87.6	-	-	-
Cc1ccc(C(C[N+](=O)[O-])c2c(C)[nH]n(-c3ccccc3)c2=O)cc1 (stereo unspecified)	-	-	-	102.9	-	-	-
COc1cc(OC)nc(NC2OC(=O)c3ccccc32)n1 (stereo unspecified)	-	.	-	104	-	-	-
Oc1ccc(-c2cn3c(n2)SCC3)cc1	.	.	-	-	-	.	.
c1coc(-c2nc(-c3ccco3)c(-c3ccco3)nc2-c2ccco2)c1	-	.	-	149	-	-	-

Assay outcomes: PubChem, several laboratories
